Data set [1] is described as follows: Inhibition of Norovirus 3CLpro using Edans-DFHLQ/GP-Dabcyl as substrate preincubated for 30 mins followed by substrate addition measured after 1 hr by FRET assay. An outline of the steps:
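Protease and serial compound dilutions up to 100 μM (or DMSO) held in 20 mM HEPES pH 8, 200 mM NaCl, 0.4 mM EDTA, 60% glycerol, 6 mM DTT at 37°C for 30 min, then substrate added. Fluorescence (ex 360/em 460 nm) read 1 h later, background subtracted (no-protease well). IC50 from variable-slope curve fit; average of at least two determinations.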

Another data set concerns Norovirus. Nature of the data set: Antiviral activity against Norovirus replicon infected in human HG23 cells assessed as inhibition of viral RNA replication after 48 hrs by qRT-PCR method. The data set is classed as functional, cell-based. In short, it runs like this: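 HG23 cells (NV replicon-harboring hepatoma), confluent and semi-confluent, given medium with DMSO (<0.1%) or compound up to 20 μM for 48 h. Total RNA extracted and viral genome quantified by real-time qRT-PCR. EC50 fitted from dose-response; average of at least two determinations.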

In data set [2] the test system is Murine norovirus. Nature of the data set: Antiviral activity against MNV replicon infected in mouse RAW264.7 cells assessed as inhibition of viral RNA replication after 24 hrs. The following applies: RAW264.7, 24 h.
Data set [3] is described as follows: Cytotoxicity against human HG23 cells after 48 hrs by crystal violet staining-based assay. The data set is classed as cell-based. The following applies: for CC50 at 48 h: HG23 cells, read-out: TC50; for CC50: hg23, 48 h, 48 h, read-out: TC50 (the source's name). An outline of the steps:
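Confluent NV replicon-bearing hepatoma HG23 cells exposed to compound at 1 to 100 μM for 48 h. Cytotoxicity read by CytoTox 96 nonradioactive assay and crystal violet staining; CC50 taken as concentration giving 50% cell death, averaged over at least two determinations.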

Data set [4] deals with Murine norovirus. Nature of the data set: Antiviral activity against MNV replicon infected in mouse RAW264.7 cells assessed as inhibition of viral RNA replication after 24 hrs. The data set is classed as functional, cell-based. An outline of the steps:
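Confluent RAW264.7 cells infected with MNV at MOI 0.1 for 1 h; inoculum then replaced with medium containing compound (up to 20 μM) or DMSO (0.1%). Further 24 h incubation; virus replication quantified by TCID50 titration. EC50 from dose-response fitting; values average of at least two determinations.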

Molecules are shown by their SMILES.

In ChEMBL document CHEMBL3992515, “Design, synthesis, and evaluation of a novel series of macrocyclic inhibitors of norovirus 3CL protease” (Eur J Med Chem, 2017) one finds IC50, EC50 and CC50 data, which are given here for 22 compounds.

Turning to `C[C@@H]1NC(=O)OC(c2cccc(Cl)c2)CCCCCNC(=O)CC[C@@H](C=O)NC1=O` (stereo partly drawn), the IC50 in data set [1] is more than 100 µM. The EC50 was more than 20 µM with Norovirus (Norovirus, HG23, 48 h) and more than 20 µM in the data set with Murine norovirus [2]. The CC50 at 48 h in data set [3] was more than 100 µM.

In data set [1], `CC(C)C[C@@H]1NC(=O)OC(c2cccc(Cl)c2)CCCCCNC(=O)CC[C@@H](C(O)S(=O)(=O)O)NC1=O` (stereo partly drawn) displayed an IC50 of 1.1 µM. Also, the EC50 in the data set with Norovirus (Norovirus, HG23, 48 h) is 1.6 µM; in the data set on Murine norovirus [2] it was 15.1 µM. The CC50 at 48 h in data set [3] is more than 100 µM.

For `O=C1CC[C@@H](C(O)S(=O)(=O)O)NC(=O)C2(CCCCC2)NC(=O)OC(c2cccc(Cl)c2)CCCCCCN1` (stereo partly drawn), in data set [1], the IC50 is more than 100 µM. For the same compound, the EC50 is more than 20 µM in the data set with Norovirus (Norovirus, HG23, 48 h) and more than 20 µM in the data set with Murine norovirus [2]. The CC50 at 48 h in data set [3] was found to be 46.6 µM.

Turning to `CC(C)C[C@@H]1NC(=O)OC(CCCc2ccccc2)CCCCCNC(=O)CC[C@@H](C(O)S(=O)(=O)O)NC1=O` (stereo partly drawn), in data set [1], the IC50 was found to be 6.8 µM. The EC50 with Norovirus (Norovirus, HG23, 48 h) is 4.6 µM; in the data set with Murine norovirus [2], more than 20 µM. Moreover, the CC50 at 48 h in data set [3] came to 69.2 µM.

`O=C1CC[C@@H](C(O)S(=O)(=O)O)NC(=O)C2(CCCCC2)NC(=O)OC(c2cccc(Cl)c2)CCCCCN1` (stereo partly drawn) registered an IC50 in data set [1] of more than 100 µM. The EC50 is more than 20 µM in the data set on Norovirus (Norovirus, HG23, 48 h) and more than 20 µM in the data set with Murine norovirus [2]. For the same compound, the CC50 at 48 h in data set [3] turned out to be 48.5 µM.

With `CC(C)C[C@@H]1NC(=O)OC(CCCc2ccccc2)CCCCCNC(=O)CC[C@@H](C=O)NC1=O` (stereo partly drawn), half-maximal inhibition in data set [1] (IC50) was put at 4.2 µM. For the same compound, the EC50 in the data set on Norovirus (Norovirus, HG23, 48 h) was 7.5 µM; in the data set with Murine norovirus [2] it was more than 20 µM. Besides, in data set [3], the CC50 at 48 h came to 71.5 µM.

In data set [1], `O=C[C@@H]1CCC(=O)NC/C=C/CCC(c2cccc(Cl)c2)OC(=O)N[C@@H](CC2CCCCC2)C(=O)N1` (stereo partly drawn) registered an IC50 of 1.3 µM. Besides, the EC50 in the data set on Norovirus (Norovirus, HG23, 48 h) is 1.5 µM; in the data set on Murine norovirus [2], 3.1 µM. Moreover, in data set [3], the CC50 at 48 h was determined as 42.3 µM.

`C[C@@H]1NC(=O)OC(c2cccc(Cl)c2)CCCCCCNC(=O)CC[C@@H](C=O)NC1=O` (stereo partly drawn) registered an IC50 in data set [1] of 62.3 µM. Moreover, the EC50 in the data set with Norovirus (Norovirus, HG23, 48 h) is 9.5 µM; in the data set with Murine norovirus [2], more than 20 µM. The CC50 at 48 h in data set [3] is more than 100 µM.

`CC(C)C[C@@H]1NC(=O)OC(c2ccccc2)CCCCCNC(=O)CC[C@@H](C=O)NC1=O` (stereo partly drawn) yielded an IC50 in data set [1] of 1.3 µM. Besides, the EC50 in the data set with Norovirus (Norovirus, HG23, 48 h) was 7.7 µM; with Murine norovirus [2], more than 20 µM. In data set [3], the CC50 at 48 h is more than 100 µM.

With `CCCCCC1CCCCCNC(=O)CC[C@@H](C=O)NC(=O)[C@H](CC(C)C)NC(=O)O1` (stereo partly drawn), 3.2 µM corresponded to half-maximal inhibition in data set [1] (IC50). Moreover, the EC50 with Norovirus (Norovirus, HG23, 48 h) came out at 3.1 µM; in the data set with Murine norovirus [2] it was 12.1 µM. Further, in data set [3], the CC50 at 48 h was 72.7 µM.

On to `CC(C)C[C@@H]1NC(=O)OC(c2cccc(Cl)c2)CCCCCCNC(=O)CC[C@@H](C=O)NC1=O` (stereo partly drawn), for which, in data set [1], the IC50 stood at 6.3 µM. For the same compound, the EC50 in the data set on Norovirus (Norovirus, HG23, 48 h) was 5.4 µM; in the data set with Murine norovirus [2], more than 20 µM. Moreover, the CC50 at 48 h in data set [3] is 67.4 µM.

Compound `CC(C)C[C@@H]1NC(=O)OC(c2cccc(Cl)c2)CCCCCNC(=O)CC[C@@H](C(=O)C(=O)NC2CC2)NC1=O` (stereo partly drawn) gave an IC50 in data set [1] of 2.3 µM. In addition, the EC50 came to 9.1 µM in the data set on Norovirus (Norovirus, HG23, 48 h) and 15.5 µM in the data set with Murine norovirus [2]. Also, the CC50 at 48 h in data set [3] stood at 53.1 µM.

Take `O=C[C@@H]1CCC(=O)NCCCCCCC(c2cccc(Cl)c2)OC(=O)NC2(CCCCC2)C(=O)N1` (stereo partly drawn): the IC50 in data set [1] was more than 100 µM. In addition, the EC50 in the data set on Norovirus (Norovirus, HG23, 48 h) was more than 20 µM; in the data set with Murine norovirus [2], more than 20 µM. Further, the CC50 at 48 h in data set [3] worked out at 53.3 µM.

`CC(C)C[C@@H]1NC(=O)OC(Cc2ccccc2)CCCCCNC(=O)CC[C@@H](C=O)NC1=O` (stereo partly drawn) had an IC50 in data set [1] of 4.6 µM. In addition, the EC50 in the data set with Norovirus (Norovirus, HG23, 48 h) was 8.8 µM; in the data set on Murine norovirus [2], more than 20 µM. The CC50 at 48 h in data set [3] was more than 100 µM.

Regarding `CC(C)C[C@@H]1NC(=O)OC(Cc2ccccc2)CC/C=C/CNC(=O)CC[C@@H](C=O)NC1=O` (stereo partly drawn), the 50% inhibitory concentration (IC50) in data set [1] was determined as 2.5 µM. The concentration for a half-maximal effect (EC50) in the data set on Norovirus (Norovirus, HG23, 48 h) is 3.1 µM; in the data set with Murine norovirus [2], more than 20 µM. Also, in data set [3], the CC50 at 48 h was more than 100 µM.

`CC(C)C[C@@H]1NC(=O)OC(c2cccc(Cl)c2)CCCCCNC(=O)CC[C@@H](C=O)NC1=O` (stereo partly drawn): in data set [1], the IC50 worked out at 1.5 µM. The EC50 was 1.8 µM in the data set with Norovirus (Norovirus, HG23, 48 h) and 13.2 µM in the data set with Murine norovirus [2]. Also, in data set [3], the CC50 at 48 h is more than 100 µM.

In the case of `O=C[C@@H]1CCC(=O)NCCCCCC(c2cccc(Cl)c2)OC(=O)NC2(CCCCC2)C(=O)N1` (stereo partly drawn), the IC50 in data set [1] was more than 100 µM. The EC50 in the data set with Norovirus (Norovirus, HG23, 48 h) was more than 20 µM; in the data set on Murine norovirus [2], more than 20 µM. Besides, the CC50 at 48 h in data set [3] is 62.4 µM.

The compound `CCCCCC1CCCCCNC(=O)CC[C@@H](C(O)S(=O)(=O)O)NC(=O)[C@H](CC(C)C)NC(=O)O1` (stereo partly drawn) had an IC50 in data set [1] of 5.1 µM. The EC50 with Norovirus (Norovirus, HG23, 48 h) came to 3.5 µM; in the data set with Murine norovirus [2] it was 14.6 µM. In addition, in data set [3], the CC50 at 48 h is 78.5 µM.

In data set [1], `CC(C)C[C@@H]1NC(=O)OC(c2cccc(Cl)c2)CCCCCONC(=O)CC[C@@H](C=O)NC1=O` (stereo in doubt; 36A) yielded an IC50 of 30.5 µM. Moreover, the EC50 was found to be 3.6 µM in the data set on Norovirus (Norovirus, HG23, 48 h) and 15.5 µM in the data set on Murine norovirus [2]. Also, the CC50 at 48 h in data set [3] worked out at 68.3 µM.

For `CC(C)C[C@@H]1NC(=O)OC(c2cccc(Cl)c2)CCCCCONC(=O)CC[C@@H](C=O)NC1=O` (stereo in doubt; 36B), in data set [1], 46.7 µM corresponded to half-maximal inhibition (IC50). The EC50 with Norovirus came out at 5.1 µM; with Murine norovirus [4], 13.4 µM. Moreover, the CC50 in data set [3] was 73.8 µM.

Turning to `O=C[C@@H]1CCC(=O)NCCCCCC(c2cccc(Cl)c2)OC(=O)N[C@@H](CC2CCCCC2)C(=O)N1` (stereo in doubt; form 1), in data set [1], the IC50 turned out to be 4.1 µM. Also, the EC50 in the data set on Norovirus (Norovirus, HG23, 48 h) is 2.1 µM; with Murine norovirus [2], 4.3 µM. In addition, in data set [3], the CC50 at 48 h was 62.4 µM.

In data set [1], `O=C[C@@H]1CCC(=O)NCCCCCC(c2cccc(Cl)c2)OC(=O)N[C@@H](CC2CCCCC2)C(=O)N1` (stereo in doubt; form 2) had an IC50 of 6.5 µM. Further, the EC50 is 2.5 µM in the data set with Norovirus and 6.5 µM in the data set with Murine norovirus [4]. In data set [3], the CC50 was found to be 45.3 µM.
